The values below come from ChEMBL document CHEMBL1130346, “A new rational hypothesis for the pharmacophore of the active metabolite of leflunomide, a potent immunosuppressive drug” (J Med Chem, 1997).

SMILES strings stand for the structures.

One may read the IC50 as the midpoint of a concentration-inhibition curve. Read a low IC50 as inhibition by little substance.

Assay [1] in a line: In vitro inhibition of lymphocyte activated CD71 antigens induced by monoclonal antibody. Type of assay: functional, Homo sapiens. In short, it runs like this: (§1)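 Human PBMC from healthy donors, separated on Ficoll-Hypaque, at 10⁶ cells/mL in RPMI 1640 with 10% FBS. Cells were incubated with test compounds and stimulated with an optimal concentration of anti-CD3 mAb OKT3 for 24 h at 37 °C in 5% CO₂. CD2, CD25 and CD71 were read by immunofluorescence staining and flow cytometry. IC50 values came from at least two experiments, which differed by less than 10%.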

Assay [2] is described as follows: In vitro inhibition of lymphocyte activated CD2 antigens induced by monoclonal antibody. The assay is classed as functional, Homo sapiens. The method, boiled down:
as §1

Assay [3] is filed under the species Mus musculus. Briefly: The compound was tested for in vitro mixed lymphocyte reaction. Type of assay: functional, organism-based. The method, boiled down: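 Bidirectional murine MLR using BALB/c and DBA/2 splenocytes isolated on Ficoll-Hypaque. 5×10⁴ cells of each strain were cocultured in triplicate for 96 h with serial dilutions of compound (20 mM DMSO stock), with DMSO-matched controls. Medium was RPMI 1640 with 5% FBS. [³H]thymidine (1 µCi) was added for the last 18 h. IC50 is 50% inhibition of proliferation versus untreated cultures; at least three experiments.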

The nature of assay [4]: In vitro inhibition of lymphocyte activated CD25 antigens induced by monoclonal antibody. Type of assay: functional, Homo sapiens. The method, boiled down: as §1
For assay [5], the system named is Mus musculus. Briefly: Inhibition of paw edema formation in mouse after an ip dose of 10 mg/kg; Thickness of paw = 2.38+/-0.07 mm. Type of assay: functional. The settings on record: route intraperitoneal.
For assay [6], the species on record is Mus musculus. Briefly: animal or person. The settings on record: ip, read-out: Inhibition.
Assay [7] is filed under the species Mus musculus. Briefly: animal or person. To be noted: ip, read-out: Inhibition. The source holds these as a separate data set.
Assay [8] concerns Mus musculus. Briefly: Inhibition of paw edema formation in mouse after an peroral dose of 10 mg/kg; Thickness of paw =2.45+/-0.14 mm. To be noted: route oral. Type of assay: functional.
Assay [9] in a line: In vitro inhibition of expression of lymphocyte activated CD71 antigens induced by monoclonal antibody. To be noted: Homo sapiens. The assay is classed as functional. In short, it runs like this: as §1
A short description of assay [10]: In vitro inhibition of expression of lymphocyte activated CD25 antigens induced by monoclonal antibody. Type of assay: functional. To be noted: Homo sapiens. The method, boiled down: as §1
A short description of assay [11]: In vitro inhibition of expression of lymphocyte activated CD2 antigens induced by monoclonal antibody. The assay is classed as functional. To be noted: Homo sapiens. The method, boiled down:
as §1

For `CCO/C(O)=C(/C(C)=O)C(=O)Nc1ccc(C(F)(F)F)cc1`, the IC50 in [1] stood at 78.1 µM; in assay [2] it was 90.8 µM; in the assay filed under Mus musculus [3] it was 71.6 µM; in [4], 96.4 µM.
Regarding `O=C1CCCC(O)=C1C(=O)Nc1ccc(C(F)(F)F)cc1`, the IC50 was determined as 11 µM in [1], 2.9 µM in assay [2], 1.25 µM in the assay filed under Mus musculus [3] and 2.9 µM in assay [4].
Take `O=C1COC(O)=C1C(=O)Nc1ccc(C(F)(F)F)cc1`: the IC50 is above 100 µM in assay [1], 95.4 µM in assay [2], 45.9 µM in the assay filed under Mus musculus [3] and above 100 µM in [4].
For `CC(O)=C(C(=O)Nc1ccc(C(F)(F)F)cc1)C(=O)Nc1ccc(C(F)(F)F)cc1`, the IC50 is 18.8 µM in assay [1], 15.3 µM in [2], 11.9 µM in the assay listed under Mus musculus [3] and 18.4 µM in assay [4].
As for `O=C(Nc1ccc(C(F)(F)F)cc1)c1ccccc1O`, the inhibition in vivo at 10 mg/kg in the assay on Mus musculus [5] was 43%. Also, the IC50 amounted to 4.4 µM in assay [1], 3 µM in [2], 1.65 µM in the assay listed under Mus musculus [3] and 2.4 µM in [4].
Consider `O=C1CCC(O)=C1C(=O)Nc1ccc(C(F)(F)F)cc1`, for which the IC50 was found to be 66.5 µM in [1], 13.8 µM in [2], 3.4 µM in the assay filed under Mus musculus [3] and 14.8 µM in [4].
Turning to `C/C=C/C[C@@H](C)[C@@H](O)[C@H]1C(=O)N[C@@H](CC)C(=O)N(C)CC(=O)N(C)[C@@H](CC(C)C)C(=O)N[C@@H](C(C)C)C(=O)N(C)[C@@H](CC(C)C)C(=O)N[C@@H](C)C(=O)N[C@H](C)C(=O)N(C)[C@@H](CC(C)C)C(=O)N(C)[C@@H](CC(C)C)C(=O)N(C)[C@@H](C(C)C)C(=O)N1C` [CYCLOSPORINE], the inhibition in vivo at 5 mg/kg in the assay filed under Mus musculus [6] turned out to be 48%. Also, in the assay filed under Mus musculus [7], the inhibition in vivo at 50 mg/kg was found to be 83%.
In the assay on Mus musculus [8], `Cc1oncc1C(=O)Nc1ccc(C(F)(F)F)cc1` [LEFLUNOMIDE] came in with an inhibition in vivo at 10 mg/kg of 45%. The IC50 in assay [9] is above 100 µM; in assay [10], 130 µM; in assay [11], 126 µM; in the assay listed under Mus musculus [3], 9.6 µM.
`C/C(O)=C(\C#N)C(=O)Nc1ccc(C(F)(F)F)cc1` [TERIFLUNOMIDE]: the IC50 in assay [1] stood at 74.6 µM; in assay [2] it was 50.9 µM; in the assay listed under Mus musculus [3] it was 41.3 µM; in assay [4] it was 89.9 µM.
